According to ChEMBL document CHEMBL4480366, “Rationally synthesized coumarin based pyrazolines ameliorate carrageenan induced inflammation through COX-2/pro-inflammatory cytokine inhibition” (Medchemcomm, 2019):
pIC50: −log10 of the molar value. Active and inactive are the calls of the source. The rule behind the calls is not given here.

Assays:
[1] = In-vitro anti-inflammatory activity assessed as inhibition of heat-induced albumin (unknown origin) denaturation
Erythrocyte [2] = experiment: Anti-inflammatory activity in human erythrocytes assessed as inhibition of heat-induced hemolysis; assay type: functional, cell-based
Erythrocyte [3] = experiment: Anti-inflammatory activity in human erythrocytes assessed as inhibition of hypotonicity-induced hemolysis at 10 to 100 ug/ml relative to control; assay type: functional, cell-based
[4] = biological target: T1, Prostaglandin G/H synthase 1 (Ovis aries, UniProt P05979); experiment: Inhibition of ovine COX1 using arachidonic acid as substrate preincubated for 10 mins followed by substrate addition and measured after 2 mins by ELISA
T1 sequence (P05979 whole entry): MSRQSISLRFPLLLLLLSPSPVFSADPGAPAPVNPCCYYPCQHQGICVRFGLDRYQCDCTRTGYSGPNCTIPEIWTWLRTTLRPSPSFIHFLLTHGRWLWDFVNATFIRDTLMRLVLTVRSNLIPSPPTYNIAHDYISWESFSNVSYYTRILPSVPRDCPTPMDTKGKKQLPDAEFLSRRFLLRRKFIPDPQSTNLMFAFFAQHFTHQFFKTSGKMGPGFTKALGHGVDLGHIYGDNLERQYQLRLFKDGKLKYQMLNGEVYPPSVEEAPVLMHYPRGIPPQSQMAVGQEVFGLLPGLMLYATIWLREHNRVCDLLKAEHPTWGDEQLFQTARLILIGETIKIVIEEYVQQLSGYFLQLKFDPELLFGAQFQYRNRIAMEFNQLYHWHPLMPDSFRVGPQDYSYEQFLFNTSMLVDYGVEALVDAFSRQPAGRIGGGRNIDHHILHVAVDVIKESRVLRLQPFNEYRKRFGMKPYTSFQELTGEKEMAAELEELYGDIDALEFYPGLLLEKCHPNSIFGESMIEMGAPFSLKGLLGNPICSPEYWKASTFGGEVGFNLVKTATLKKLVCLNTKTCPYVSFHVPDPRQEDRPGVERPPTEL
In short: (§1)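 The enzyme, heme and test compound (dissolved in DMSO) were preincubated for 10 min at 37 °C in 0.1 M Tris-HCl, pH 8, with 5 mM EDTA and 2 mM phenol. Arachidonic acid was added to 100 µM final. The reaction was stopped after 2 min with 1 M HCl, then reduced with saturated SnCl2 for 5 min at RT. PGF2α was quantified by EIA (18 h RT, Ellman's reagent 60 min, 410 nm).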

[5] = biological target: T2, Prostaglandin G/H synthase 2 (Ovis aries, UniProt P79208); experiment: Inhibition of ovine COX2 using arachidonic acid as substrate preincubated for 10 mins followed by substrate addition and measured after 2 mins by ELISA; in short: as §1
T2 sequence (P79208 whole entry): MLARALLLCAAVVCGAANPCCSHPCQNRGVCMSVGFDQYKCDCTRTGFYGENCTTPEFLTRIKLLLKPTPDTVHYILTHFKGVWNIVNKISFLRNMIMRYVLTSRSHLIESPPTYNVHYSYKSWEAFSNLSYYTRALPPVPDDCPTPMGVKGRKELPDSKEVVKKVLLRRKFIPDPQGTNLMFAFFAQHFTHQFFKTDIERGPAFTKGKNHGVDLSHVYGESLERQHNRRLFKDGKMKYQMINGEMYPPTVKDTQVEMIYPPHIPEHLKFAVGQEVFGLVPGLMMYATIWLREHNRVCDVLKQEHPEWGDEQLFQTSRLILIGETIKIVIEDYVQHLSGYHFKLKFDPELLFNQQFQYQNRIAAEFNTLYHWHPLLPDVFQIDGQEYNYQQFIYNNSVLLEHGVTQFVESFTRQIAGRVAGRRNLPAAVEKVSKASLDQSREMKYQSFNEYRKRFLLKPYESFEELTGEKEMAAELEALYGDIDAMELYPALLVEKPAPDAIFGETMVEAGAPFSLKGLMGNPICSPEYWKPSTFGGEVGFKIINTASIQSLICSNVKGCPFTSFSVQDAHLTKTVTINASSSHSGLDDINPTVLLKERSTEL

[6] = In-vitro anti-inflammatory activity assessed as inhibition of heat-induced albumin (unknown origin) denaturation at 100 ug/ml
Erythrocyte [7] = experiment: Anti-inflammatory activity in human erythrocytes assessed as inhibition of heat-induced hemolysis at 10 ug/ml relative to control; assay type: functional
Erythrocyte [8] = experiment: Anti-inflammatory activity in human erythrocytes assessed as inhibition of heat-induced hemolysis at 25 ug/ml relative to control; assay type: functional
Erythrocyte [9] = experiment: Anti-inflammatory activity in human erythrocytes assessed as inhibition of heat-induced hemolysis at 50 ug/ml relative to control; assay type: functional
Erythrocyte [10] = experiment: Anti-inflammatory activity in human erythrocytes assessed as inhibition of heat-induced hemolysis at 100 ug/ml relative to control; assay type: functional
Erythrocyte [11] = experiment: Anti-inflammatory activity in human erythrocytes assessed as inhibition of hypotonicity-induced hemolysis at 10 ug/ml relative to control; assay type: functional
Erythrocyte [12] = experiment: Anti-inflammatory activity in human erythrocytes assessed as inhibition of hypotonicity-induced hemolysis at 25 ug/ml relative to control; assay type: functional
Erythrocyte [13] = experiment: Anti-inflammatory activity in human erythrocytes assessed as inhibition of hypotonicity-induced hemolysis at 50 ug/ml relative to control; assay type: functional
Erythrocyte [14] = experiment: Anti-inflammatory activity in human erythrocytes assessed as inhibition of hypotonicity-induced hemolysis at 100 ug/ml relative to control; assay type: functional
Rattus norvegicus [15] = experiment: Anti-inflammatory activity Wistar rat assessed as inhibition of carrageenan-induced paw edema at 25 to 50 mg/kg pretreated 30 mins prior to carrageenan-induction and measured after 0.5 to 24 hrs by plethysmography; assay type: functional, organism-based; conditions: TDE = time-dependent effect
In short: (§2)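 Male Wistar rats, 4–6 weeks old and weighing 150–200 g, were housed four per cage at 22–24 °C with standard food and water.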

Rattus norvegicus [16] = experiment: Anti-inflammatory activity Wistar rat assessed as inhibition of carrageenan-induced paw edema at 25 to 50 mg/kg pretreated 30 mins prior to carrageenan-induction and measured after 24 hrs by plethysmography; assay type: functional; in short: as §2
Rattus norvegicus [17] = experiment: Anti-inflammatory activity Wistar rat assessed as reduction in TNF-alpha production at 25 mg/kg, ip pretreated 30 mins prior to carrageenan-induction and measured after 24 hrs post induction by immunoassay; assay type: functional, organism-based; in short: as §2
Rattus norvegicus [18] = experiment: Anti-inflammatory activity Wistar rat assessed as reduction in IL-6 production at 25 mg/kg, ip pretreated 30 mins prior to carrageenan-induction and measured after 24 hrs post induction by immunoassay; assay type: functional, organism-based; in short: as §2
Rattus norvegicus [19] = experiment: Anti-inflammatory activity Wistar rat assessed as reduction in IL-1beta production at 25 mg/kg, ip pretreated 30 mins prior to carrageenan-induction and measured after 24 hrs post induction by immunoassay; assay type: functional, organism-based; in short: as §2
Rattus norvegicus [20] = experiment: Analgesic activity in Wistar rat assessed as reduction in acetic acid-induced abnormal writhing administered intraperitoneally 1 hr prior to acetic acid induction relative to control; assay type: functional; design: scale not given: the % may be the effect or the level left; in short: as §2
Rattus norvegicus [21] = experiment: Analgesic activity in Wistar rat assessed as reduction in acetic acid-induced abnormal writhing administered intraperitoneally 30 mins after substance P injection followed by acetic acid induction after 30 mins; assay type: functional, organism-based; in short: as §2
[22] = Inhibition of soyabean 5-LOX after 5 mins by spectrophotometric analysis; design: species or system Glycine max
[23] = Acute toxicity in Wistar rat assessed as induction of behavioural changes at 50 mg/kg, po administered as as single dose observed continuously during first 4 hrs followed by periodic monitoring for 24 hrs and subsequent observations at once or twice daily for 14 days; assay type: organism-based; conditions: in vivo
In short: (§3)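 Rats of either sex were used, per OECD guidelines, housed four per cage at 22–24 °C with standard food and water. They were fasted 4 h before and 2 h after dosing. Compounds were given as a single oral dose, with an untreated control group. Animals were watched continuously for the first 4 h, then periodically to 24 h, then once or twice daily for 14 days.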

[24] = Acute toxicity in Wistar rat assessed as induction of irritation at 300 to 2000 mg/kg, po administered as as single dose observed continuously during 1 to 4 hrs; assay type: organism-based; conditions: in vivo; in short: as §3
[25] = Acute toxicity in Wistar rat assessed as induction of itching at 300 to 2000 mg/kg, po administered as as single dose observed continuously during 1 to 4 hrs; assay type: organism-based; conditions: in vivo; in short: as §3
[26] = Acute toxicity in Wistar rat assessed as induction of sneezing at 300 to 2000 mg/kg, po administered as as single dose observed continuously during 1 to 4 hrs; assay type: organism-based; conditions: in vivo; in short: as §3
[27] = Cardiotoxicity in Wistar rat assessed as effect on myocardium at 2000 mg/kg, po administered as as single dose observed continuously during first 4 hrs followed by periodic monitoring for 24 hrs and subsequent observations at once or twice daily for 14 days by hematoxylin and eosin staining-based assay; assay type: toxicity, organism-based; conditions: in vivo
[28] = Hepatotoxicity in Wistar rat assessed as effect on liver at 2000 mg/kg, po administered as as single dose observed continuously during first 4 hrs followed by periodic monitoring for 24 hrs and subsequent observations at once or twice daily for 14 days by hematoxylin and eosin staining-based assay; assay type: toxicity, organism-based; conditions: in vivo
[29] = Renal toxicity in Wistar rat assessed as effect on kidney at 2000 mg/kg, po administered as as single dose observed continuously during first 4 hrs followed by periodic monitoring for 24 hrs and subsequent observations at once or twice daily for 14 days by hematoxylin and eosin staining-based assay; assay type: organism-based; conditions: in vivo
[30] = Acute toxicity in Wistar rat assessed as induction of behavioural changes at 50 to 2000 mg/kg, po administered as as single dose observed continuously during first 4 hrs followed by periodic monitoring for 24 hrs and subsequent observations at once or twice daily for 14 days; conditions: in vivo

Compound | pIC50 [4] | pIC50 [5] | inhibition [1] | Activity (Erythrocyte [2]) | Activity (Erythrocyte [3]) | inhibition (Rattus norvegicus [15]) | inhibition (INH) (Rattus norvegicus [16]) [%] | Activity (Rattus norvegicus [17]) | Activity (Rattus norvegicus [18]) | Activity (Rattus norvegicus [19]) | further results
CC(=O)N1N=C(c2cc3ccccc3oc2=O)CC1c1ccccc1 (stereo not drawn) | – | – | Dose-dependent effect | Dose-dependent effect | Active | – | – | – | – | – | –
COc1ccc(C2CC(c3cc4ccccc4oc3=O)=NN2C(C)=O)cc1 (stereo not drawn) | 4.65 | 6.39 | Dose-dependent effect | Dose-dependent effect | Active | Tde | 67.39 | Active | Active | Active | inhibition [6]: 70%; inhibition at 10 µg/mL (Erythrocyte [7]): 60%; inhibition at 25 µg/mL (Erythrocyte [8]): 63%; inhibition at 50 µg/mL (Erythrocyte [9]): 67%; inhibition at 100 µg/mL (Erythrocyte [10]): 69%; inhibition at 10 µg/mL (Erythrocyte [11]): 62%; inhibition at 25 µg/mL (Erythrocyte [12]): 63%; inhibition at 50 µg/mL (Erythrocyte [13]): 67%; inhibition at 100 µg/mL (Erythrocyte [14]): 68%; Activity (Rattus norvegicus [20]): 70.5%; Activity (Rattus norvegicus [21]): inactive; pIC50 [22]: 4.92; Activity [23]: Non-Toxic; Activity [24]: Toxic; Activity [25]: Toxic; Activity [26]: Toxic; Activity [27]: Non-Toxic; Activity [28]: Non-Toxic; Activity [29]: Non-Toxic; Activity [30]: Non-Toxic
CC(=O)N1N=C(c2cc3ccccc3oc2=O)CC1c1ccc([N+](=O)[O-])cc1 (stereo not drawn) | 4.79 | 5.75 | Dose-dependent effect | Dose-dependent effect | Active | Tde | 52.17 | Active | Active | Active | –
COc1ccccc1C1CC(c2cc3ccccc3oc2=O)=NN1C(C)=O (stereo not drawn) | < 4.52 | 5.36 | Dose-dependent effect | Dose-dependent effect | Active | – | – | – | – | – | –
CC(=O)N1N=C(c2cc3ccccc3oc2=O)CC1c1ccc(Cl)cc1 (stereo not drawn) | – | – | Dose-dependent effect | Dose-dependent effect | Active | – | – | – | – | – | –

Now from value to compound, other results behind:

pIC50 [4] | pIC50 [5] | Compound | inhibition [1] | Activity (Erythrocyte [2]) | Activity (Erythrocyte [3]) | inhibition (Rattus norvegicus [15]) | inhibition (INH) (Rattus norvegicus [16]) [%] | Activity (Rattus norvegicus [17]) | Activity (Rattus norvegicus [18]) | Activity (Rattus norvegicus [19]) | further results
< 4.52 | 6.64 | Cc1ccc(-c2ncc(Cl)cc2-c2ccc(S(C)(=O)=O)cc2)cn1 [ETORICOXIB] | – | – | – | – | – | – | – | – | inhibition at 10 µg/mL (Erythrocyte [7]): 65%; inhibition at 25 µg/mL (Erythrocyte [8]): 73%; inhibition at 50 µg/mL (Erythrocyte [9]): 78%; inhibition at 100 µg/mL (Erythrocyte [10]): 76%; inhibition at 10 µg/mL (Erythrocyte [11]): 52%; inhibition at 25 µg/mL (Erythrocyte [12]): 62%; inhibition at 50 µg/mL (Erythrocyte [13]): 66%; inhibition at 100 µg/mL (Erythrocyte [14]): 69%; inhibition (Rattus norvegicus [16]): Active; Activity (Rattus norvegicus [20]): 57.6%
4.70 | 5.62 | CC(=O)N1N=C(c2cc3ccccc3oc2=O)CC1c1ccc(O)cc1 (stereo not drawn) | Dose-dependent effect | Dose-dependent effect | Active | Tde | 55.43 | Active | Active | Active | –
< 4.52 | 5.36 | COc1cc(C2CC(c3cc4ccccc4oc3=O)=NN2C(C)=O)cc(OC)c1OC (stereo not drawn) | Dose-dependent effect | Dose-dependent effect | Active | – | – | – | – | – | –
